From paper PMC6045484 (ACS Omega, 2018)
≈ marks a conversion by molar mass, not a printed value.

Assays:
P. falciparum (D6) = assay: in vitro antimalarial activity, plasmodial LDH; assay type: cell-based, Plasmodium falciparum; conditions: Plasmodium falciparum, D6, 72 h, read-out: P. falciparum (D6) IC50
P. falciparum (W2) = assay: in vitro antimalarial activity, plasmodial LDH; assay type: cell-based, Plasmodium falciparum; conditions: Plasmodium falciparum, W2, 72 h, read-out: P. falciparum (W2) IC50, CQ-resistant W2 strain, 72 h
Summary of the method: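 P. falciparum-infected erythrocytes (2% parasitemia, 2% hematocrit) in RPMI 1640 with 10% human serum and 60 μg/mL amikacin. Exposed to test compound dilutions for 72 h at 37 °C under 90% N2/5% O2/5% CO2. LDH measured with Malstat reagent (30 min, room temperature), then NBT/PES for 1 h in the dark, stopped with 5% acetic acid, read at 650 nm. IC50 from dose-response curves.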

[1] = test system: SK-MEL, KB, BT-549, SK-OV-3, VERO and LLC-PK1 cells; assay: cytotoxicity, neutral red uptake assay; assay type: cell-based, mammalian; conditions: highest test concentration 4760 ng/mL
Summary of the method: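 Cells seeded at 25 000/well and allowed 24 h to reach confluence. Test compound was then added and incubated 48 h. Viable cells were counted by a modified neutral red uptake method. The panel was four human cancer lines and two noncancerous mammalian kidney lines. Doxorubicin served as positive control and DMSO as negative control.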

[2] = test system: L. donovani promastigotes; assay: in vitro antileishmanial activity, alamarBlue assay; assay type: cell-based, Leishmania donovani; conditions: Leishmania donovani, 48 h; for IC50: read-out: L. donovani IC50, promastigotes, 48 h; for IC90: read-out: L. donovani IC90, promastigotes, 48 h
C. albicans ATCC90028 = assay: in vitro antifungal activity; assay type: cell-based, Candida albicans; conditions: Candida albicans; for IC50: ATCC90028, read-out: C. albicans IC50; for MFC: ATCC90028, read-out: C. albicans MFC; for MIC: ATCC90028, read-out: C. albicans MIC
Summary of the method: (§1)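 Modified NCCLS broth method in Sabouraud dextrose. Inoculum set by OD630 to 1.5 × 10^3 CFU/mL. Test compound serially diluted in 20% DMSO/saline, duplicate wells, up to 20 μg/mL. Incubated 70–74 h at 35 °C; 530 nm read before and after. IC50 is 50% growth inhibition; MIC is no detectable growth. MFC from clear wells subcultured on agar. Amphotericin B control.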

C. neoformans ATCC90113 = assay: in vitro antifungal activity; assay type: cell-based, Cryptococcus neoformans; conditions: Cryptococcus neoformans; for IC50: ATCC90113, read-out: C. neoformans IC50; for MFC: ATCC90113, read-out: C. neoformans MFC; for MIC: ATCC90113, read-out: C. neoformans MIC
Summary of the method: as §1

A. fumigatus ATCC 90906 = assay: in vitro antifungal activity; assay type: cell-based, Aspergillus fumigatus; conditions: Aspergillus fumigatus; for IC50: ATCC90906, read-out: A. fumigatus IC50; for MFC: ATCC90906, read-out: A. fumigatus MFC; for MIC: ATCC90906, read-out: A. fumigatus MIC
Summary of the method: as §1

SA (ATCC29213) = assay: in vitro antibacterial activity; assay type: cell-based; conditions: Staphylococcus aureus; for IC50: ATCC29213, read-out: IC50 (concentration that affords 50% growth inhibition), SA; for MBC: ATCC29213, read-out: MBC (minimum bactericidal concentration), SA; for MIC: ATCC29213, read-out: MIC, SA
Summary of the method: (§2)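 Test compound serially diluted in 20% DMSO/saline and plated in duplicate, up to 20 μg/mL. Inoculum in cation-adjusted Mueller–Hinton broth, pH 7.3, set by OD630 to 5 × 10^5 CFU/mL. Incubated 16–20 h at 35 °C; 530 nm read before and after. IC50 is 50% growth inhibition; MIC is no detectable growth. MBC from clear wells subcultured on agar. Ciprofloxacin control.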

MRSA (ATCC33591) = assay: in vitro antibacterial activity; assay type: cell-based, methicillin-resistant Staphylococcus aureus; conditions: Staphylococcus aureus, ATCC33591|MRSA, read-out: MIC, MRSA
Summary of the method: as §2

[3] = test system: M. intracellulare (ATCC23068); assay: in vitro antibacterial activity, modified alamarBlue procedure; assay type: cell-based, Mycobacterium intracellulare; conditions: Mycobacterium intracellulare; for IC50: ATCC23068, read-out: IC50 (concentration that affords 50% growth inhibition), M. intracellulare; for MBC: ATCC23068, read-out: MBC (minimum bactericidal concentration), M. intracellulare; for MIC: ATCC23068, read-out: MIC, M. intracellulare
Summary of the method: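 Modified alamarBlue microplate method. Test compound serially diluted in 20% DMSO/saline, duplicate wells, up to 20 μg/mL. Inoculum 2.0 × 10^6 CFU/mL in Middlebrook 7H9 with OADC, pH 7.3, containing 5% alamarBlue. Incubated 70–74 h at 37 °C, 10% CO2; fluorescence 544ex/590em read before and after. MIC: no blue-to-pink change. MBC by subculturing blue wells on agar. Ciprofloxacin control.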

Structure (SMILES) | IC50 (P. falciparum (D6)) [µg/mL] | IC50 (P. falciparum (W2)) [µg/mL] | cytotoxicity CTX [1] | IC50 [2] [µg/mL] | IC90 [2] [µg/mL] | IC50 (C. albicans ATCC90028) [µg/mL] | MFC (C. albicans ATCC90028) [µg/mL] | MIC (C. albicans ATCC90028) [µg/mL] | IC50 (C. neoformans ATCC90113) [µg/mL] | MFC (C. neoformans ATCC90113) [µg/mL] | MIC (C. neoformans ATCC90113) [µg/mL] | IC50 (A. fumigatus ATCC 90906) [µg/mL] | MFC (A. fumigatus ATCC 90906) [µg/mL] | MIC (A. fumigatus ATCC 90906) [µg/mL] | IC50 (SA (ATCC29213)) [µg/mL] | MBC (SA (ATCC29213)) [µg/mL] | MIC (SA (ATCC29213)) [µg/mL] | MIC (MRSA (ATCC33591)) [µg/mL] | IC50 [3] [µg/mL] | MBC [3] [µg/mL] | further results
CCCCCCOc1c(OC)cc(NC(C)CCCNC(=O)C(N)CCSC)c2nc(C(C)(C)C)ccc12 (stereo not drawn) [compound 102, 2-Amino-N-(4-(2-tert-butyl-5-(hexyloxy)-6-methoxyquinolin-8-ylamino)pentyl)-4-(methylthio)butanamide] | 2.8 (≈ 5.12 µM) | 2.8 (≈ 5.12 µM) | NC (NC, not cytotoxic up to 4760 ng/mL (4.76 μg/mL)) | 5.9 (≈ 10.8 µM) | 22 (≈ 40.2 µM) | > 20 | > 20 | > 20 | > 20 | > 20 | > 20 | > 20 | > 20 | > 20 | 5.03 (≈ 9.2 µM) | 20 (≈ 36.6 µM) | 10 (≈ 18.3 µM) | 20 (≈ 36.6 µM) | 11.2 (≈ 20.4 µM) | 20 (≈ 36.6 µM) | MIC [3]: 20 µg/mL (≈ 36.6 µM)
CCCCCCOc1c(OC)cc(NC(C)CCCNC(=O)C(N)Cc2cc3ccccc3[nH]2)c2nc(C(C)(C)C)ccc12 (stereo not drawn) [compound 108, 2-Amino-N-(4-(2-tert-butyl-5-(hexyloxy)-6-methoxyquinolin-8-ylamino)pentyl)-3-(1H-indol-2-yl)propanamide] | > 4.76 | > 4.76 | NC (NC, not cytotoxic up to 4760 ng/mL (4.76 μg/mL)) | 19.1 (≈ 31.7 µM) | > 40 | > 20 | > 20 | > 20 | 5.09 (≈ 8.46 µM) | 10 (≈ 16.6 µM) | 10 (≈ 16.6 µM) | > 20 | > 20 | > 20 | 4.98 (≈ 8.27 µM) | > 20 | 10 (≈ 16.6 µM) | 10 (≈ 16.6 µM) | 12.7 (≈ 21.2 µM) | 20 (≈ 33.2 µM) | MIC [3]: 20 µg/mL (≈ 33.2 µM)
COc1cc(NC(C)CCCN)c2nc(C(C)(C)C)ccc2c1Oc1ccc(Cl)c(Cl)c1 (stereo not drawn) [compound 55, N^4-(2-tert-Butyl-5-(3,4-dichlorophenoxy)-6-methoxyquinolin-8-yl)pentane-1,4-diamine] | 0.14 (≈ 0.294 µM) | 0.13 (≈ 0.273 µM) | NC (NC, not cytotoxic up to 4760 ng/mL (4.76 μg/mL)) | 11 (≈ 23.1 µM) | > 40 | > 20 | > 20 | > 20 | 3.18 (≈ 6.67 µM) | 5 (≈ 10.5 µM) | 5 (≈ 10.5 µM) | > 20 | > 20 | > 20 | 5.96 (≈ 12.5 µM) | 10 (≈ 21 µM) | 10 (≈ 21 µM) | 10 (≈ 21 µM) | 9.51 (≈ 20 µM) | 20 (≈ 42 µM) | MIC [3]: 20 µg/mL (≈ 42 µM)
CCCCCCCOc1c(OC)cc(NC(C)CCCNC(=O)C(N)C(C)CC)c2nc(C(C)(C)C)ccc12 (stereo not drawn) [compound 114, 2-Amino-N-(4-(2-tert-butyl-5-(heptyloxy)-6-methoxyquinolin-8-ylamino)pentyl)-3-methylpentanamide] | 4.5 (≈ 8.29 µM) | 2.9 (≈ 5.34 µM) | NC (NC, not cytotoxic up to 4760 ng/mL (4.76 μg/mL)) | 3.8 (≈ 7 µM) | 7 (≈ 12.9 µM) | 14.2 (≈ 26.2 µM) | > 20 | > 20 | 1.07 (≈ 1.97 µM) | 2.5 (≈ 4.61 µM) | 2.5 (≈ 4.61 µM) | > 20 | > 20 | > 20 | 2.19 (≈ 4.03 µM) | 5 (≈ 9.21 µM) | 5 (≈ 9.21 µM) | 5 (≈ 9.21 µM) | 5.63 (≈ 10.4 µM) | 20 (≈ 36.8 µM) | MIC [3]: 10 µg/mL (≈ 18.4 µM)
